Series [1] in a line: Half life in Sprague-Dawley rat at 5 mg/kg, po measured upto 24 hrs by LC-MS/MS analysis. As to conditions: in vivo. In kind it is ADME, organism-based. A digest of the protocol: (§1)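 Sprague–Dawley rats, n = 5, dosed at 5 mg/kg as a solution in 2% ethanol and 1% Tween 80, pH 5.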
The target of series [2] is T1, Tyrosine-protein kinase JAK3 (Homo sapiens, UniProt P52333).
T1 sequence (P52333 whole entry): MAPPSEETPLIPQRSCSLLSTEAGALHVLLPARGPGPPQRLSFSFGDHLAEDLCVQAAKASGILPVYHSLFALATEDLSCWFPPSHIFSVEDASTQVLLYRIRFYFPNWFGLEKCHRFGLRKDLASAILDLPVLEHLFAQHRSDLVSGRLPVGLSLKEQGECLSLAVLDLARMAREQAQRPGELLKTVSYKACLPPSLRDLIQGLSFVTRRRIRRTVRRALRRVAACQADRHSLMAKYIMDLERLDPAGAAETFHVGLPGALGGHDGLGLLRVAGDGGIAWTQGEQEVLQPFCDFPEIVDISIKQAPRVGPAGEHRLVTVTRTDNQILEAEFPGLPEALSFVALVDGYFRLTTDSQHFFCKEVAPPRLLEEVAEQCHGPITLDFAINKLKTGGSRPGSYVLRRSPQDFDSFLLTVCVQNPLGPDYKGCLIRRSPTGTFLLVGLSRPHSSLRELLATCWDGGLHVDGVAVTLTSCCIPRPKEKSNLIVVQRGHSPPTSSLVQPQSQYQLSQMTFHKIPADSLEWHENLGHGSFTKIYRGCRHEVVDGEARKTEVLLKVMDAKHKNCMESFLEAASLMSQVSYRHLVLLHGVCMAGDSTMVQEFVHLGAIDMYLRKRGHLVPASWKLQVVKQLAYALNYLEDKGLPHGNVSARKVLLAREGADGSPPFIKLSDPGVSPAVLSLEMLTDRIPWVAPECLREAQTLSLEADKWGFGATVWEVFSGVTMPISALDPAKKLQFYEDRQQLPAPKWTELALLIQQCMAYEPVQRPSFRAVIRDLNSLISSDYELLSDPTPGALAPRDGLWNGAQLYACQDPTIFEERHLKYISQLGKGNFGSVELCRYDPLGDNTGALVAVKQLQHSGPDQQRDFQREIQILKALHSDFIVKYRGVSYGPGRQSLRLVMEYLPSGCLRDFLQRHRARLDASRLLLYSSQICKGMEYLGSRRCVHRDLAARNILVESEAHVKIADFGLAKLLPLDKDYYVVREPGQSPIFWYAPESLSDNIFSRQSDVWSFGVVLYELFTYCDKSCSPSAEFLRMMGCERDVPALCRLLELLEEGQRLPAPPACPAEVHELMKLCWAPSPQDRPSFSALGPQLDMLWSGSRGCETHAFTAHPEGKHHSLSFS
Put plainly: Inhibition of JAK3 (unknown origin) in presence of Mg/ATP mixture by [gamma p33]-ATP based radiometric assay.

Series [3] can be described thus: Oral bioavailability in Sprague-Dawley rat at 5 mg/kg measured upto 24 hrs by LC-MS/MS analysis. The following applies: in vivo. It is filed as ADME, organism-based. A digest of the protocol:
(§2)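 Sprague–Dawley rats, n = 5 per group, dosed at 5 mg/kg as a solution in 2% ethanol and 1% Tween 80, pH 5.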

Series [4] is described as follows: Clearance in Sprague-Dawley rat at 5 mg/kg, po measured upto 24 hrs by LC-MS/MS analysis. It is filed as ADME, organism-based. The following applies: in vivo. In a few lines: as §1
Series [5] is described as follows: Tmax in Sprague-Dawley rat at 5 mg/kg, po measured upto 24 hrs by LC-MS/MS analysis. In kind it is ADME, organism-based. The following applies: in vivo. In a few lines:
as §2

The target of series [6] is Tyrosine-protein kinase JAK2 (Homo sapiens, UniProt O60674, V617F). Put plainly: Inhibition of JAK2 V617F mutant in human SET2 cells. In kind it is cell-based. In a few lines:
(§3)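 Cell proliferation assay. IC50 is the concentration that inhibits proliferation by 50%, taken from dose–response curves. Mean ± SEM of at least three independent experiments.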

Series [7] deals with Non-receptor tyrosine-protein kinase TYK2 (Homo sapiens, UniProt P29597). Put plainly: Inhibition of TYK2 (unknown origin) in presence of Mg/ATP mixture by [gamma p33]-ATP based radiometric assay.
Series [8] in a line: Metabolic stability in human liver microsomes assessed as half life. In kind it is ADME, Microsome.
In series [9] the target is T2, Receptor-type tyrosine-protein kinase FLT3 (Homo sapiens, UniProt P36888).
T2 sequence (P36888 whole entry): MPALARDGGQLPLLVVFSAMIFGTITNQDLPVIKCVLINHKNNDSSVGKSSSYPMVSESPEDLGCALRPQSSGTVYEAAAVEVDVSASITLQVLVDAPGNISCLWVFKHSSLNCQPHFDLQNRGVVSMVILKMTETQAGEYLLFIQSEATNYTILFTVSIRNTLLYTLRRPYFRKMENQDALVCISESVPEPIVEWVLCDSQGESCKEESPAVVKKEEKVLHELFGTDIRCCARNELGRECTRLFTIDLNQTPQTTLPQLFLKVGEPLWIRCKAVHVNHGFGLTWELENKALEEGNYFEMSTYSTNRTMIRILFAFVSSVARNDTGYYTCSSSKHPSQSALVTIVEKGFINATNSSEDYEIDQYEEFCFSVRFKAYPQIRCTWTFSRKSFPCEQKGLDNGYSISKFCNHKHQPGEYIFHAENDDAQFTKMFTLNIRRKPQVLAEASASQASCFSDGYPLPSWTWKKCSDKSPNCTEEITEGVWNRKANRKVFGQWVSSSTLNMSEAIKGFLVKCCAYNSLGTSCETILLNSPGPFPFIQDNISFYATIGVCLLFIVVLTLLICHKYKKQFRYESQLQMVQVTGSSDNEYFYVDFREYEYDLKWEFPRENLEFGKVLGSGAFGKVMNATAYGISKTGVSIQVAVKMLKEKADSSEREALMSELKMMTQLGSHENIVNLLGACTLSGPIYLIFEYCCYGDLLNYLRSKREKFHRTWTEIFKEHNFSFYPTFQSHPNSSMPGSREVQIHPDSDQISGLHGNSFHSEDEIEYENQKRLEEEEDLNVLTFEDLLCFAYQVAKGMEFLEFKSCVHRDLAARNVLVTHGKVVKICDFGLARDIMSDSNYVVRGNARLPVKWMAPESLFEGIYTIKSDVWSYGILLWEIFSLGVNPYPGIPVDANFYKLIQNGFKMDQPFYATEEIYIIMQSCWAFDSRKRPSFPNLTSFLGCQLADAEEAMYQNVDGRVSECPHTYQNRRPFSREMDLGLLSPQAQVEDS
Kind of series: Inhibition of FLT3 in human MOLM-13 cells. It is filed as cell-based. In a few lines: as §3

The target in series [10] is Tyrosine-protein kinase JAK1 (Homo sapiens, UniProt P23458). Put plainly: Inhibition of JAK1 (unknown origin) in presence of Mg/ATP mixture by [gamma p33]-ATP based radiometric assay. In a few lines: (§4)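 IC50 values determined by Eurofins Discovery.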
Series [11] has as its target T2, Receptor-type tyrosine-protein kinase FLT3. Kind of series: Inhibition of FLT3 (unknown origin) in presence of Mg/ATP mixture by [gamma p33]-ATP based radiometric assay. A digest of the protocol: as §4
The nature of series [12]: Selectivity ratio of IC50 for JAK3 (unknown origin) to IC50 for JAK2 (unknown origin).
In series [13] the target is T3, Tyrosine-protein kinase JAK2 (Homo sapiens, UniProt O60674). Kind of series: Inhibition of human JAK2 JH1 expressed in baculovirus infected Sf9 cells assessed as residual activity at 100 nM relative to control.
A short description of series [14]: Selectivity ratio of IC50 for FLT3 (unknown origin) to IC50 for JAK2 (unknown origin).
The nature of series [15]: Cmax in Sprague-Dawley rat at 5 mg/kg, po measured upto 24 hrs by LC-MS/MS analysis. As to conditions: in vivo. It is filed as ADME, organism-based. Also on record: dose 5 mg/kg, time < 24 hrs, route po. A digest of the protocol: as §1
The target in series [16] is Tyrosine-protein kinase JAK2 (Mus musculus, UniProt Q62120, V617F). Put plainly: Inhibition of JAK2 V617F mutant in mouse BaF3 cells. In kind it is cell-based. A digest of the protocol:
as §3

The nature of series [17]: Selectivity ratio of IC50 for TYK2 (unknown origin) to IC50 for JAK2 (unknown origin).
Series [18] can be described thus: AUC(0 to t) in Sprague-Dawley rat at 5 mg/kg, po measured upto 24 hrs by LC-MS/MS analysis. In kind it is ADME, organism-based. Also on record: time < 24 hrs, dose 5 mg/kg, route po. As to conditions: in vivo. In a few lines:
as §1

The target of series [19] is T3, Tyrosine-protein kinase JAK2. Put plainly: Inhibition of JAK2 (unknown origin) in presence of Mg/ATP mixture by [gamma p33]-ATP based radiometric assay. A digest of the protocol: as §4

The text below walks through data of ChEMBL document CHEMBL5325511, “Discovery of N-(4-(Aminomethyl)phenyl)-5-methylpyrimidin-2-amine Derivatives as Potent and Selective JAK2 Inhibitors” (ACS Med Chem Lett, 2023).

T3 sequence (O60674 whole entry): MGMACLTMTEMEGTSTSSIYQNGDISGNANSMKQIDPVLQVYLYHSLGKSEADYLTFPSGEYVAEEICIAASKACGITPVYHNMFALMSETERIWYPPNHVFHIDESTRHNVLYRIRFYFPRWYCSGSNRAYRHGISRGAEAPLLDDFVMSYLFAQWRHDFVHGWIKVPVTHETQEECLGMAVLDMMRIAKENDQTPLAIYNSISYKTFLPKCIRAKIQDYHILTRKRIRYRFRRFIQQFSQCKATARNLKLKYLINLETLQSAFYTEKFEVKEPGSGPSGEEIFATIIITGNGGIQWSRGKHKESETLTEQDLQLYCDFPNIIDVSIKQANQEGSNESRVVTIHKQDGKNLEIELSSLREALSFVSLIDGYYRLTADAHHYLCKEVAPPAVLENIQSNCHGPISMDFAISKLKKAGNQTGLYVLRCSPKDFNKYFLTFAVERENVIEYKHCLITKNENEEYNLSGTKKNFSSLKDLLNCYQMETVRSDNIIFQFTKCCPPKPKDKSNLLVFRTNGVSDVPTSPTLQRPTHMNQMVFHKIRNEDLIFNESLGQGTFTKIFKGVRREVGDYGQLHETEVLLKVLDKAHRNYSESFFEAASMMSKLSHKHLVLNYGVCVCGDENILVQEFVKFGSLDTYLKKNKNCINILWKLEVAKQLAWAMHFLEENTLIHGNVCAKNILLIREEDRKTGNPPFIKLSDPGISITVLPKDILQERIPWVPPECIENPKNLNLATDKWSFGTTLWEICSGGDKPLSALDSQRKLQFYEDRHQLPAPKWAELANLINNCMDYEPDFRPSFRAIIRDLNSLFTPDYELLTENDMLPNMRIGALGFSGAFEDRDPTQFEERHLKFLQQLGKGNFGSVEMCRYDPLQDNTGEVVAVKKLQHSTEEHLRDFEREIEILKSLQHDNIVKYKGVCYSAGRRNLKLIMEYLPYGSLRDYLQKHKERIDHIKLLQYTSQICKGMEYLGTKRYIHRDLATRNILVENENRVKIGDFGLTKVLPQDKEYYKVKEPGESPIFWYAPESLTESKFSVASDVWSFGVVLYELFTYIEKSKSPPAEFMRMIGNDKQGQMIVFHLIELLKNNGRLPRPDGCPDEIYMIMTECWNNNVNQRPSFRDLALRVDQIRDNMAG
Chain of Tyrosine-protein kinase JAK2 (Mus musculus, UniProt Q62120, V617F) (Q62120 as listed by the source V617F): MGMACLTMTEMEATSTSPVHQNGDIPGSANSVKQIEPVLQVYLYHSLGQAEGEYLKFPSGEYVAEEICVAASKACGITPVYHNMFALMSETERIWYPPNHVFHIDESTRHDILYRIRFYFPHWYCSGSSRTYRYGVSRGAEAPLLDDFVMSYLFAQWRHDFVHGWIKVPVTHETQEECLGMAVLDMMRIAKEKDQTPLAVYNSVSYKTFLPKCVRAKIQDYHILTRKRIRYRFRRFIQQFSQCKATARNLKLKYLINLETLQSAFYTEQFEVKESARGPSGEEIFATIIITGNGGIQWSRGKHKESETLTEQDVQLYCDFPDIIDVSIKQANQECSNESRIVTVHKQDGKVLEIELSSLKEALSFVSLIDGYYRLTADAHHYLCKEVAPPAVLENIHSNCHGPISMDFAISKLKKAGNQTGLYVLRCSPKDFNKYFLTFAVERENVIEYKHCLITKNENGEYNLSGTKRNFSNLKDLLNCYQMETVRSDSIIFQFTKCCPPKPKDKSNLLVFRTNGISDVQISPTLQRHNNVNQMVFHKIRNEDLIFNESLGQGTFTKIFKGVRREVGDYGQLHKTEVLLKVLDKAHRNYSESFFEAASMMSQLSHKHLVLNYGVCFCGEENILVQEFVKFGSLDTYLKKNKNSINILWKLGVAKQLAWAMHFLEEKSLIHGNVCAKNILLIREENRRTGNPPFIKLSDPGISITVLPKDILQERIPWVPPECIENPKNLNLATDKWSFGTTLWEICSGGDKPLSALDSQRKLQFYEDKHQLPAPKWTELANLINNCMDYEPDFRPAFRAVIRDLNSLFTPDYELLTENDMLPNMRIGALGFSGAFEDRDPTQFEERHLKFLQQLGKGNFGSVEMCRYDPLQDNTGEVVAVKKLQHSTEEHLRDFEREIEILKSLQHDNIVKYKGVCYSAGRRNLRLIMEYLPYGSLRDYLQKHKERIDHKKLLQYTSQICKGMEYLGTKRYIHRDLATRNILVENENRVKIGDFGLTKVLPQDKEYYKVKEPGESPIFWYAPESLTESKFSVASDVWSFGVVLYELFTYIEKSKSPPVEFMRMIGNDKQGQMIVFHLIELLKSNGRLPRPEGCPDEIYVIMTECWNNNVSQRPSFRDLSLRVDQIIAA
Chain of Tyrosine-protein kinase JAK2 (Homo sapiens, UniProt O60674, V617F) (O60674 whole entry V617F): as the sequence (O60674 whole entry) above, with V617F counted along it
Chain of Tyrosine-protein kinase JAK1 (P23458 whole entry): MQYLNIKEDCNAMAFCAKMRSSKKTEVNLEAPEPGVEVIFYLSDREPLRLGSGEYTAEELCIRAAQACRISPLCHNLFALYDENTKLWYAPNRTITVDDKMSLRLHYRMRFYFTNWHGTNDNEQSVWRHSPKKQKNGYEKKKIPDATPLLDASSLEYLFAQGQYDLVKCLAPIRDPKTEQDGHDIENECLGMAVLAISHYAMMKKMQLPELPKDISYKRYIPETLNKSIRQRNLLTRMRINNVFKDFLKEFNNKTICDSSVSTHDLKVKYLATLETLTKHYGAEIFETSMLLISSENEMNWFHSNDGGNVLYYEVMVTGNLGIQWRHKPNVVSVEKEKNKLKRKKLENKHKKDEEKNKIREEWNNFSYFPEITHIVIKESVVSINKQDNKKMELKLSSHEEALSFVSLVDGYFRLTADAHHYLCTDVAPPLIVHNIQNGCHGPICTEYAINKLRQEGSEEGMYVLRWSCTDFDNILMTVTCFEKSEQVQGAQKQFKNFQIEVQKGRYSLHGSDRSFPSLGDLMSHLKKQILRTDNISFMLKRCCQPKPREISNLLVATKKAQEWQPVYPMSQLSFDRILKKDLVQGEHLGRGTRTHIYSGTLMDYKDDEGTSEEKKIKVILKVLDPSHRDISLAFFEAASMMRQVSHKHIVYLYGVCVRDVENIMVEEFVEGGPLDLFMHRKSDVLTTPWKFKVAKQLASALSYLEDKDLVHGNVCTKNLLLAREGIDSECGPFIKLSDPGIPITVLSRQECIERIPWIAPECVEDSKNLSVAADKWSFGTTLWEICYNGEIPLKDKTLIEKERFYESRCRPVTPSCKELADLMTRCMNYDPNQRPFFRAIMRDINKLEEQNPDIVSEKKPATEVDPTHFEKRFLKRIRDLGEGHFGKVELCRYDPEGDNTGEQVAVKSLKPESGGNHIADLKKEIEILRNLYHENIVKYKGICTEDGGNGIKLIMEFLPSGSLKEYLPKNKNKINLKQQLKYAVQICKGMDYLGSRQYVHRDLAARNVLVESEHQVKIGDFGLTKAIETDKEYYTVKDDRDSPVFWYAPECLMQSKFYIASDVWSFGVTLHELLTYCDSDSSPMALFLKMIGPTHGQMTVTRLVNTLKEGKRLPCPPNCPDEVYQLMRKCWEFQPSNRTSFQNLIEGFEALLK
Chain of Non-receptor tyrosine-protein kinase TYK2 (P29597 whole entry): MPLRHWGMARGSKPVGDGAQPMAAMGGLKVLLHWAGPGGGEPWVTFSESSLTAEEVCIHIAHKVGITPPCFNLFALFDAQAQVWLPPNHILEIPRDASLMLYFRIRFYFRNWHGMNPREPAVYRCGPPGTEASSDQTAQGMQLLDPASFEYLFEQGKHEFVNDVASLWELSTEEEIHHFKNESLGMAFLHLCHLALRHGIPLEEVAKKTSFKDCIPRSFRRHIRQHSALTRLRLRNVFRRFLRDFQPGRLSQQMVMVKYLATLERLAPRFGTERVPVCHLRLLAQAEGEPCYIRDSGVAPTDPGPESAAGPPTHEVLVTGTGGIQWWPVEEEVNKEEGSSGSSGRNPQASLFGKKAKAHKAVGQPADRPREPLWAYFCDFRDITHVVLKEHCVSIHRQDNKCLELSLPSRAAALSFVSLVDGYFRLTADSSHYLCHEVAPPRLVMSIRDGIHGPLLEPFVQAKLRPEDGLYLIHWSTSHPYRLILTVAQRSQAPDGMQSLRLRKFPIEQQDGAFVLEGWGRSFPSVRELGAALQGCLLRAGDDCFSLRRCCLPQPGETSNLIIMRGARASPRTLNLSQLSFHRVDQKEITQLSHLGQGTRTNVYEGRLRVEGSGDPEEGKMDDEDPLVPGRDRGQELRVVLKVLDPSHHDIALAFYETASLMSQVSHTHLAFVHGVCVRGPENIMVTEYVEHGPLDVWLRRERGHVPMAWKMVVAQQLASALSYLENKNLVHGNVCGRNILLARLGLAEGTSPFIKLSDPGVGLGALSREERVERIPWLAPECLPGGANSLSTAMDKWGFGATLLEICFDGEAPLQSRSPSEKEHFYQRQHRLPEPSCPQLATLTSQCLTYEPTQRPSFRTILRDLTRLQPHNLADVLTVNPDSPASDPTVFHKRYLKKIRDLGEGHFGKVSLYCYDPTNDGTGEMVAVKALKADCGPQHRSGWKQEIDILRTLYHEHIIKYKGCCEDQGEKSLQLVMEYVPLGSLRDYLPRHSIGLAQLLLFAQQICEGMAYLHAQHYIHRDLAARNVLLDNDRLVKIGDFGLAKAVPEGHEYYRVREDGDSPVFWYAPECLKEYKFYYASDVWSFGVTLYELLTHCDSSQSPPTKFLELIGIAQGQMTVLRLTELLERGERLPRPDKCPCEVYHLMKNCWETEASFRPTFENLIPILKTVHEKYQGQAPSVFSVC

The term IC50 denotes the concentration at which inhibition is half-maximal. In general, bioavailability refers to the share of a dose that reaches the circulation, judged against a reference dose that is usually intravenous. A high value points to good availability. A word on the Tmax: it is the time from dosing to the highest level. Usually half-life stands for how long it takes for the measured level to halve. As a reminder, the Cmax is the highest concentration seen after dosing. The compound `Cc1cnc(Nc2ccc(CNS(=O)(=O)C3CC3)cc2)nc1-c1cnn(C(C)C)c1` yielded a t1/2 in series [1] (po, 5 mg/kg, 24 h) of 3.5 h. The IC50 is 265 nM in [2]; 109 nM in series [6]; 204 nM in [7]; 1250 nM in series [9]; 178 nM in series [10]; 297 nM in series [11]. Moreover, the IC50 in [16] was 53.3 nM; in series [19], 5 nM. Further, in [3], the bioavailability was 40.5%. The CL in series [4] came to 21.3 L/h/kg. In addition, the Tmax in series [5] (po, 5 mg/kg, 24 h) is 1.6 h. The half-life in series [8] was over 120 min. Moreover, the Ratio IC50 in series [12] came to 53; in series [14] it was 59.4; in series [17], 40.8. Also, the Activity in [13] stood at 1%. The Cmax in [15] (24 h) came out at 89.3 ng/mL. Besides, the AUCt in [18] worked out at 2011.6 ng·h/mL.

With `CCS(=O)(=O)NCc1ccc(Nc2ncc(C)c(-c3cnn(C(C)C)c3)n2)cc1`, the half-life is 378 min in series [1] (Sprague-Dawley) and over 120 min in series [8]. Also, the IC50 in series [2] turned out to be 287 nM; in series [6] it was 212 nM; in series [7], 192 nM; in series [9], 1510 nM; in series [10] it was 142 nM; in series [11], 412 nM. Also, the figures for the IC50 in [16] and in series [19] were 69.2 nM and 6 nM, respectively. This compound also had a bioavailability in series [3] of 35.7%. For the same compound, the CL in series [4] is 20.4 L/h/kg. Also, in series [5] (Sprague-Dawley, read-out: Tmax), the time of peak concentration (Tmax) amounted to 1 h. Besides, the Ratio IC50 in series [12] was found to be 47.8; in series [14] it was 68.7; in series [17] it was 32. In addition, in series [13], the Activity is 0%. In addition, the Cmax in series [15] (Sprague-Dawley, read-out: Cmax) is 77.8 ng/mL. Besides, the AUCt in series [18] came out at 1556.8 ng·h/mL.
